Source: PubChem
TRPC6 activator – mouse TRPC6 channel activators, primary screen, cell-based, HEK293, membrane potential dye. B-score at 10 µM. HEK293-TRPC6 membrane potential dye fluorescence; hits give high values. 0.13% of 310,000 active;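 active = B-score of the integrated fluorescence ratio above library mean plus 3 SD, and starting fluorescence ratio within library mean plus 5 SD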;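 note: higher score means more depolarization so channel activation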
TRPC4 block – inhibitors of mouse TRPC4 channel, primary screen, Fluo4 calcium, HEK293 TRPC4beta/mu-opioid cells; DAMGO-evoked Fluo4 calcium flux; hits give low values; B-score at 10 µM; 0.39% of 300,000 active; AID 2247, 2010;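 active = B-score over 3 SD under the library average, no early fluorescence shift, positive overall ratio signal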
Target sequence (Q9QUQ5 whole entry, looked up): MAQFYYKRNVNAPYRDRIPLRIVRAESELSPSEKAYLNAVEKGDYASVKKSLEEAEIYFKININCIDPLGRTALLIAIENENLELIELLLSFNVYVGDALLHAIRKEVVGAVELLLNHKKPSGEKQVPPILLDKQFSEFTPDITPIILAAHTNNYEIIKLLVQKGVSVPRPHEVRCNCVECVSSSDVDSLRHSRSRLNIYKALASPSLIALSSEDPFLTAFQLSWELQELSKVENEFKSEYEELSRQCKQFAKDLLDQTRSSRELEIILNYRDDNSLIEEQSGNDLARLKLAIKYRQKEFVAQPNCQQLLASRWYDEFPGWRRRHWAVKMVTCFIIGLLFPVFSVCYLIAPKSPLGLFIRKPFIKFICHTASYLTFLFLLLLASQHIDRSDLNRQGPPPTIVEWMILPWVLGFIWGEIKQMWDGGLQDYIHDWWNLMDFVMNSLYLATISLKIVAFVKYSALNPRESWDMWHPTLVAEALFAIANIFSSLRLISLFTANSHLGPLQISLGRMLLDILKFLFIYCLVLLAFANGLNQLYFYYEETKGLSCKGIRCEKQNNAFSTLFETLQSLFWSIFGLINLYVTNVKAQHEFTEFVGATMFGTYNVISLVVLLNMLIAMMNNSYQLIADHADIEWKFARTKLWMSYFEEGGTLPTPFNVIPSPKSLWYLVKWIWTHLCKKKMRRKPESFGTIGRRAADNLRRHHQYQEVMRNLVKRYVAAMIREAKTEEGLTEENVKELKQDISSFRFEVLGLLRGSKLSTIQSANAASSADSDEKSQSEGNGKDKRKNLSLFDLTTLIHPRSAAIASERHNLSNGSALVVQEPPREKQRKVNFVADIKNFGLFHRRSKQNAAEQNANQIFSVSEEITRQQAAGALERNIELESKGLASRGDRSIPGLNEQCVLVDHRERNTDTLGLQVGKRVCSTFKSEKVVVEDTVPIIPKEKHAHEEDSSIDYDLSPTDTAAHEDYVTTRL
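Assay system: Stable TRPC4beta/mu-opioid receptor HEK293 cells | Reagent: DAMGO in two steps, submaximal then maximal | Compound dosing: Single concentration per test compound | Signal: Fluo4 Ca2+ flux fluorescence | Evaluation: Per-well B score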
TRPC6 inh – mouse TRPC6 channel inhibitors, primary screen, cell-based, HEK293, membrane potential dye; Short transient receptor potential channel 6 (Mus musculus), Q61143; B-score at 10 µM; ACh-evoked depolarization; hits give low values; 1.1% of 310,000 active;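 active = B-score under library mean minus 3 SD, initial fluorescence not abnormally high, positive integrated signal ratio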;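 note: B-score derived from integrated fluorescence ratio over the kinetic read; more negative B-score means stronger inhibition of depolarization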
TRPC4 potent – positive allosteric modulators of TRPC4, primary screen, cell-based, mouse TRPC4beta, HEK293 mu-opioid, Fluo-4 calcium. Short transient receptor potential channel 4 (Mus musculus), Q9QUQ5. DAMGO EC20, Fluo-4 Ca2+ flux; hits give high values. B-score at 10 µM. 0.42% of 310,000 active. AID 2227, 2009;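 active = B-score of calcium response area above 5 SD of library B-scores, with initial fluorescence ratio within 5 SD of library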
TRPC4 agonist – activators of mouse TRPC4 channel, primary screen, Fluo4 calcium, HEK293 TRPC4beta/mu-opioid cells; Fluo4 calcium fluorescence; hits give high values; B-score at 10 µM; 0.49% of 310,000 active; AID 2237, 2010;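 active = B-score above 5 SD of library B-scores, and initial fluorescence ratio not above library mean plus 5 SD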;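 note: positive B-score marks a calcium rise read as TRPC4 activation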
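Assay system – TRPC4beta and mu-opioid receptor HEK293 stable cells · Measured by – Fluo4 fluorescence, kinetic · Schedule – dye loading 45 min room temperature, 110 s kinetic read · Read-out – B-scored integrated calcium fluorescence ratio · Controls – buffer and maximal DAMGO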
Of the large screens only hits and unclear results are named; the others gave an inactive call. A selection: hits, their analogues and other compounds. The true share with any hit is near 2.3%.

COc1ccccc1NC(=O)C1(c2ccccc2)CCCC1	TRPC4 potent 13
COc1ccc(OC)c(NC(=O)COC(=O)Cc2ccc(-c3ccccc3)cc2)c1	TRPC4 potent 21
CN(C)C(CNC(=O)c1ccc2c(c1)S(=O)(=O)c1ccccc1C2=O)c1ccco1 (stereo not given)	TRPC4 block -8, TRPC4 agonist 120
COc1ccc(NS(=O)(=O)c2cccc(C(=O)NCC(c3ccco3)N(C)C)c2)cc1 (stereo not given)	none
COCCNC(=O)CSc1nnc(CCCN2C(=O)c3cccc4cccc(c34)C2=O)n1-c1ccccc1	none
COc1ccc(OC)c(CNc2nc3ccccc3n2CCN2CCCCC2)c1	none
COc1ccc(N2CCN(Cc3nc4cc(Cl)ccc4c(=O)[nH]3)CC2)cc1	none
Cc1[nH]c2ccccc2c1C(=O)CN1C(=O)NC(C)(c2ccc(Cl)cc2Cl)C1=O (stereo not given)	TRPC4 potent 20
CC(=O)Nc1ccc(C(=O)NCC2(N3CCCCC3)CCCCC2)cc1	none
Cc1noc(C)c1S(=O)(=O)N1CCC(C(=O)NCCCN2CC(C)CC(C)C2)CC1 (stereo not given)	TRPC4 agonist 111
O=C(N/N=C/c1cn(-c2cccs2)nc1-c1ccccc1)c1ccccc1O	none
CCN1C(=O)[C@H]2[C@@H](c3ccc(-c4ccc(C(C)=O)cc4)cc3)N3CCCC[C@@]3(C(=O)OC)[C@H]2C1=O	none
CCOc1ccc(N2C(=O)CNC2=S)cc1	none
CC(NC(=O)Cn1ncc(Cl)c(Cl)c1=O)C12CC3CC(CC(C3)C1)C2 (stereo not given)	none
c1ccc(CN2CCC(Nc3nc(-c4ccccc4)nc4ccccc34)CC2)cc1	TRPC6 inh -6.58
NCC(O)COCCC12CC3CC(CC(C3)C1)C2 (stereo not given)	none
CCOC(=O)C1(CCc2ccccc2)CCN(Cc2ccc(OC)cc2)CC1	TRPC4 agonist 119
COc1cc(Br)cc(C2C3=C(CCCC3=O)N(c3ccc(F)cc3)C3=C2C(=O)CCC3)c1O	TRPC4 potent 70
CCCN1CCC(=O)N(CCN=[N+]=[N-])CC1	none
C=CCOc1ccc(C2C(C(=O)c3ccc(C)o3)=C(O)C(=O)N2Cc2cccnc2)cc1 (stereo not given)	none
COC1=C(Nc2ccccc2)C(=O)c2ccccc2C1=O	TRPC4 potent 13
COc1cccc(C2Nc3ccc4ccccc4c3C3=C2C(=O)CC(C)(C)C3)c1OCC(=O)O (stereo not given)	none
Cc1cccc(OCC(O)Cn2c(=N)n(CCN3CCCCC3)c3ccccc32)c1 (stereo not given)	none
COc1cccc(-c2nn(-c3ccccc3)cc2CN(C)C(C)c2ccncn2)c1 (stereo not given)	TRPC4 block -6, TRPC4 agonist 51
CC(C)[C@@H]1CC[C@@H](C)c2c(-c3ccccc3)n[nH]c21	TRPC4 potent 10
CN(C)CCNC(=O)c1cc(Sc2ccc(F)cc2)nc2ccccc12	TRPC4 potent 31
Cc1cccc(OC(C)C(=O)N2CCN(Cc3ccc4c(c3)OCO4)CC2)c1 (stereo not given)	none
CCOC(=O)C1(CCOc2ccccc2)CCN(Cc2ccc(O)cc2)CC1	none
COC1=C(Nc2ccc(C)cc2)C(=O)c2ccccc2C1=O	none
CCCCc1c(O)nc(SCC(=O)Nc2cccc3ccccc23)n(-c2ccccc2OC)c1=O	TRPC4 block -5
CCCn1c2ccccc2c2nnc(SCCN3CCOCC3)nc21	none
CCC1(c2ccc(F)cc2)NC(=O)N(CC(=O)c2cc(C)n(C3CC3)c2C)C1=O (stereo not given)	TRPC4 potent 16, TRPC4 agonist 54
Cc1ccc(NC(=S)NC(=O)c2sc3ccccc3c2Cl)c(C(=O)O)c1	TRPC4 block -6
O=C(C1CCCN(Cc2ccccc2F)C1)N1CCc2ccccc2C1 (stereo not given)	TRPC4 agonist 110
CCC1CN(C(=O)NCc2ccc(C)cc2)c2cc(Cl)ccc2O1 (stereo not given)	none
COCCNCC(O)CON=C1c2ccccc2-c2ccccc21 (stereo not given)	TRPC4 agonist 55
S=C(NCc1ccccc1)N1CCN(C2CCCCC2)CC1	TRPC4 agonist 76
CCCCN1C2=NCCCN2c2cc(C)c(C)cc21	TRPC4 block -7
Nc1ncc2c(n1)-c1ccccc1CC2	none
CN(CCc1ccccn1)C(=O)CC1C(=O)NCCN1Cc1ccc(-c2ccccc2)cc1 (stereo not given)	TRPC4 agonist 160
FC(F)(F)c1cnc(N2CCCN(C(=S)Nc3ccccc3)CC2)c(Cl)c1	TRPC4 agonist 159
COc1cc(OC)c(C2N(c3ccc(Cl)cc3)C(=O)C3CCCN32)cc1OC (stereo not given)	TRPC4 potent 12
CN(C)C(CNC(=O)c1ccc2ccccc2c1)c1ccco1 (stereo not given)	TRPC4 agonist 68
COc1ccccc1CN1CCNC(=O)C1CC(=O)NC1Cc2ccccc2C1 (stereo not given)	none
COc1ccc2c(Cl)c(-c3nnc(SCC(=O)c4ccccc4)n3C)sc2c1	TRPC4 agonist 104
CCCCN(C)C(=O)c1cc2c(Cl)nc3ccccc3c2s1	none
Cc1coc2c1c(C)cc1oc(=O)c(CC(=O)NCCCCCC(=O)O)c(C)c12	none
COCCn1c(SCc2ccc(F)cc2)nc2ccccc2c1=O	TRPC4 block -6
COc1ccc(Cn2c(=N)c(C(=O)NC3CCCCC3)cc3c(=O)n4ccccc4nc32)cc1	none
O=C(O)c1ccccc1-n1c(-c2ccccc2)cc2c1CCCC2=O	none
Cc1cc(NC(=O)CCC(=O)N(Cc2ccco2)C2(C(=O)NC3CCCC3)CCC(C)CC2)no1 (stereo not given)	none
Cc1cc(OCCCn2ccnc2)ccc1[N+](=O)[O-]	TRPC4 potent 21, TRPC4 agonist 43
Cc1[nH]c2ccccc2c1CN1CCC(Cc2ccccc2)CC1	TRPC4 agonist 67
COc1ccc(CCNCC(O)COc2ccc(OC)cc2C(C)(C)C)cc1 (stereo not given)	TRPC4 potent 16
COc1cc(CC(NC(C)=O)C(=O)NC2CCN(c3c4c(nc5ncnn35)CCC4)CC2)cc(OC)c1 (stereo not given)	none
O=c1c2ccccc2[nH]c(=S)n1Cc1cccnc1	TRPC4 block -6, TRPC4 agonist 45
O=C1NC(=S)S/C1=C/c1ccc(Oc2cnccn2)cc1	none
O=C(c1sc2ccccc2c1Cl)N(Cc1ccccc1)C1CCS(=O)(=O)C1 (stereo not given)	TRPC4 agonist 107
CC(C)CN(C(=O)COC(=O)COc1ccc2ccccc2c1)c1c(N)n(Cc2ccccc2)c(=O)[nH]c1=O	TRPC4 potent 16
CS(=O)(=O)Nc1ccc2c(c1)C(=O)OC2	none
